What was measured:
Mus musculus [1] = assay: Plasma concentration in CD1 mouse assessed per gram of wet tissue at 400 to 600 kBq, iv after 60 mins post-injection by gamma counting; assay type: ADME, organism-based; conditions: in vivo, 1 h
Procedure, shortened: (§1)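 Female CD-1 mice (~8-12 weeks, 20-28 g), fasted 24 h with free access to water. 400-600 kBq [18F] tracer in 200 μL saline given by tail vein to conscious mice. At 5, 30, 60 or 120 min pi (n=4-5 per time) mice anaesthetised, blood taken, then euthanised. Samples weighed, γ-counted, %ID/g wet tissue calculated.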

[2] = Metabolic stability in CD1 mouse urine assessed as formation of hydrophilic and lipophilioc radiometabolite at 200 to 300 MBq, iv after 45 mins post-injection by radio-HPLC and radio-TLC; assay type: ADME, organism-based; conditions: in vivo, 0.75 h
Pancreas [3] = assay: Biodistribution in CD1 mouse pancreas assessed per gram of wet tissue at 400 to 600 kBq, iv after 120 mins post-injection by gamma counting; assay type: ADME, organism-based; conditions: in vivo, 2 h
Procedure, shortened: (§2)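 Female CD-1 mice (~8-12 weeks, 20-28 g), habituated ≥48 h and fasted 24 h with water available. The [18F] tracer (>150 GBq/μmol at end of synthesis) was given in 200 μL saline into the tail vein of conscious animals. At each time point, n=4-5, mice were anaesthetised, blood and urine sampled, then killed by cervical dislocation. Organs were weighed and γ-counted, and values calculated as % ID/g wet tissue.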

[4] = Ratio of drug level in cerebellum to plasma in CD1 mouse at 400 to 600 kBq, iv after 5 mins post-injection; assay type: ADME, organism-based
Procedure, shortened: (§3)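 Female CD-1 mice (~8-12 weeks, 20-28 g), fasted 24 h with free water; 400-600 kBq tracer in 200 μL saline by tail vein into conscious animals. Killed at set times pi (n=4-5 per time); blood and organs weighed, γ-counted, expressed as % ID/g wet tissue; ratio from cerebellum and plasma uptake.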

Lung [5] = assay: Biodistribution in CD1 mouse lung assessed per gram of wet tissue at 400 to 600 kBq, iv after 60 mins post-injection by gamma counting in presence of 1 mg/kg, ip sigma 1/sigma 2 receptor antagonist haloperidol treated before compound addition; assay type: organism-based; set-up: route intravenous; conditions: in vivo, 1 h
Procedure, shortened: (§4)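 They were killed at 60 min pi, and organs were weighed and γ-counted as % ID/g wet tissue. Comparison with controls used Student's t test (independent, two-tailed).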

Mus musculus [6] = assay: Plasma concentration in CD1 mouse assessed per gram of wet tissue at 400 to 600 kBq, iv after 5 mins post-injection by gamma counting; assay type: ADME, organism-based; conditions: in vivo; procedure, shortened: as §1
Blood = assay: Biodistribution in CD1 mouse blood assessed per gram of wet tissue at 400 to 600 kBq, iv after 60 mins post-injection by gamma counting in presence of 1 mg/kg, ip sigma 1/sigma 2 receptor antagonist haloperidol treated before compound addition; assay type: organism-based; set-up: dose 1 mg/kg, route intravenous; conditions: in vivo, 1 h
Procedure, shortened: (§5)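 Blocking arm in fasted female CD-1 mice (n=5). […] Animals were killed at 60 min post-injection, and organs were weighed and γ-counted as % ID/g wet tissue. Percent change was taken against the 60 min control group, with two-tailed unpaired Student's t test.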

Pancreas [7] = assay: Biodistribution in CD1 mouse pancreas assessed per gram of wet tissue at 400 to 600 kBq, iv after 30 mins post-injection by gamma counting; assay type: ADME, organism-based; conditions: in vivo, 0.5 h; procedure, shortened: as §2
[8] = Biodistribution in CD1 mouse gonad assessed per gram of wet tissue at 400 to 600 kBq, iv after 5 mins post-injection by gamma counting; assay type: ADME, organism-based; conditions: in vivo
Procedure, shortened: (§6)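 Female CD-1 mice (~8-12 weeks, 20-28 g) were fasted 24 h with free water. Conscious mice got 400-600 kBq [¹⁸F] tracer in saline by tail vein. At 5, 30, 60 or 120 min (n=4-5 per time) they were anesthetized, blood and urine sampled, then killed by cervical dislocation. Organs were weighed and γ-counted, giving % ID/g wet tissue.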

Brain [9] = assay: Biodistribution in CD1 mouse brain assessed per gram of wet tissue at 400 to 600 kBq, iv after 60 mins post-injection by gamma counting in presence of 1 mg/kg, ip sigma 1/sigma 2 receptor antagonist haloperidol treated before compound addition; assay type: organism-based; set-up: dose 1 mg/kg, route intravenous; conditions: in vivo, 1 h; procedure, shortened: as §5
Lung [10] = assay: Biodistribution in CD1 mouse lung assessed per gram of wet tissue at 400 to 600 kBq, iv after 5 mins post-injection by gamma counting; assay type: ADME, organism-based; conditions: in vivo; procedure, shortened: as §2
Spleen [11] = assay: Biodistribution in CD1 mouse spleen assessed per gram of wet tissue at 400 to 600 kBq, iv after 60 mins post-injection by gamma counting in presence of 1 mg/kg, ip sigma 1/sigma 2 receptor antagonist haloperidol treated before compound addition; assay type: organism-based; set-up: route intravenous; conditions: in vivo, 1 h; procedure, shortened: as §4
Pancreas [12] = assay: Biodistribution in CD1 mouse pancreas assessed per gram of wet tissue at 400 to 600 kBq, iv after 5 mins post-injection by gamma counting; assay type: ADME, organism-based; conditions: in vivo; procedure, shortened: as §2
Stomach = assay: Biodistribution in CD1 mouse stomach assessed per gram of wet tissue at 400 to 600 kBq, iv after 120 mins post-injection by gamma counting; assay type: ADME, organism-based; conditions: in vivo, 2 h; procedure, shortened: as §2
[13] = N-octanol-phosphate buffer distribution coefficient, log D in three buffered solution by shake flask method; assay type: physicochemical
Procedure, shortened: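 [18F]-labelled tracer partitioned between n-octanol and Sorensen's phosphate buffer (50 mM, pH 7.2), Dulbecco's PBS (pH 7.2) or TRIS-HCl (30 mM, pH 7.2). Conventional shake-flask method, multiple distribution in duplicates, n = 50 in total.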

Mus musculus [14] = assay: Plasma concentration in CD1 mouse assessed per gram of wet tissue at 400 to 600 kBq, iv after 120 mins post-injection by gamma counting; assay type: ADME, organism-based; conditions: in vivo, 2 h; procedure, shortened: as §1
Spleen [15] = assay: Biodistribution in CD1 mouse spleen assessed per gram of wet tissue at 400 to 600 kBq, iv after 120 mins post-injection by gamma counting; assay type: ADME, organism-based; conditions: in vivo, 2 h; procedure, shortened: as §2
[16] = Chemical stability assessed as occurrence of defluorination by radio-TLC and analytical radio-HPLC; assay type: physicochemical
Brain [17] = assay: Biodistribution in CD1 mouse brain assessed per gram of wet tissue at 400 to 600 kBq, iv after 30 mins post-injection by gamma counting; assay type: ADME, organism-based; conditions: in vivo, 0.5 h; procedure, shortened: as §6
[18] = Ratio of drug level in cerebellum to plasma in CD1 mouse at 400 to 600 kBq, iv after 120 mins post-injection; assay type: ADME, organism-based; procedure, shortened: as §3
[19] = Biodistribution in CD1 mouse thymus assessed per gram of wet tissue at 400 to 600 kBq, iv after 30 mins post-injection by gamma counting; assay type: ADME, organism-based; conditions: in vivo, 0.5 h; procedure, shortened: as §2
[20] = Drug uptake in CD1 mouse thymus at 400 to 600 kBq, iv after 120 mins post-injection by gamma counting relative to initial uptake; assay type: ADME, organism-based; conditions: in vivo, 2 h
Procedure, shortened: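 Organ % ID/g was measured by γ-counting after tail-vein injection of 400-600 kBq [18F] tracer in saline to fasted female CD-1 mice (n=4-5 per time). The 120 min pi value is expressed relative to the initial (5 min pi) uptake.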

Liver = assay: Biodistribution in CD1 mouse liver assessed per gram of wet tissue at 400 to 600 kBq, iv after 5 mins post-injection by gamma counting; assay type: ADME, organism-based; conditions: in vivo; procedure, shortened: as §2
Intestine = assay: Biodistribution in CD1 mouse intestine assessed per gram of wet tissue at 400 to 600 kBq, iv after 30 mins post-injection by gamma counting; assay type: ADME, organism-based; conditions: in vivo, 0.5 h; procedure, shortened: as §6
[21] = Biodistribution in CD1 mouse gonad assessed per gram of wet tissue at 400 to 600 kBq, iv after 120 mins post-injection by gamma counting; assay type: ADME, organism-based; conditions: in vivo, 2 h; procedure, shortened: as §6
[22] = Biodistribution in CD1 mouse thymus assessed per gram of wet tissue at 400 to 600 kBq, iv after 120 mins post-injection by gamma counting; assay type: ADME, organism-based; conditions: in vivo, 2 h; procedure, shortened: as §2

## [18F]CCCC1OC2(CCN(Cc3ccccc3)CC2)c2ccccc21 (stereo unspecified)
Mus musculus [1]
  Drug uptake: 0.52 %ID
[2]
  Activity: 98%
Pancreas [3]
  Drug uptake: 10.5 %ID
[4]
  Kp at 5 min: 2.49
Lung [5]
  Drug uptake: 2.11 %ID
Mus musculus [6]
  Drug uptake: 1.85 %ID
Blood
  Drug uptake: 0.56 %ID
Pancreas [7]
  Drug uptake: 12.8 %ID
[8]
  Drug uptake: 3.4 %ID
Brain [9]
  Drug uptake: 0.54 %ID
Lung [10]
  Drug uptake: 16.2 %ID
Spleen [11]
  Drug uptake: 1.89 %ID
Pancreas [12]
  Drug uptake: 8.76 %ID
Stomach
  Drug uptake: 3.12 %ID
[13]
  logD: 3.03
Mus musculus [14]
  Drug uptake: 0.44 %ID
Spleen [15]
  Drug uptake: 4.65 %ID
[16]
  Stability: Stable
Brain [17]
  Drug uptake: 3.18 %ID
[18]
  Kp at 2 h: 5.48
[19]
  Drug uptake: 3.26 %ID
[20]
  Drug uptake: > 70%
Liver
  Drug uptake: 5.54 %ID
Intestine
  Drug uptake: 6.81 %ID
[21]
  Drug uptake: 4.16 %ID
[22]
  Drug uptake: 2.86 %ID
